The text below walks through data of ChEMBL document CHEMBL2321661, “Synthesis and biological evaluation of 5-nitropyrimidine analogs with azabicyclic substituents as GPR119 agonists” (Bioorg Med Chem Lett, 2013).

Experiment [1] has as its target T1, Glucose-dependent insulinotropic receptor (Homo sapiens, UniProt Q8TDV5).
T1 sequence (Q8TDV5 whole entry): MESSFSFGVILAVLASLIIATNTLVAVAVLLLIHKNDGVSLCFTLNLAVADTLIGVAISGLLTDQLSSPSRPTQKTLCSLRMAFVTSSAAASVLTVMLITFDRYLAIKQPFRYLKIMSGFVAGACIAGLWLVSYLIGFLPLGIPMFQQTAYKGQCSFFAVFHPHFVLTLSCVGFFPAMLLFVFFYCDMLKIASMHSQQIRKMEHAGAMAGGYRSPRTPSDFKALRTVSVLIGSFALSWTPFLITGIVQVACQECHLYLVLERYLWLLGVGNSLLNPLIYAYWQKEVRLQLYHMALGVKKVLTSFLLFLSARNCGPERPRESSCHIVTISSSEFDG
The experiment can be described thus: Agonist activity at human GPR119 transfected in HEK293 cells assessed as concentration for 50 % cAMP stimulation of oleylethanolamine. The format is functional, cell-based. In short, it runs like this: (§1)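 HEK293 cells seeded at 4 × 10³ cells/well and grown 24 h, then transiently transfected with a human GPR119 expression plasmid by lipofection. After 24 h, compounds were applied in KRBH buffer with 0.1% BSA and IBMX for 60 min at 37 °C. Cells were lysed 10 min at room temperature (phosphate/KF/Triton, pH 7.0), and cAMP was read by HTRF.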

In experiment [2] the target is T2, Glucose-dependent insulinotropic receptor (Homo sapiens) (UniProt Q8TDV5).
T2 sequence (whole entry): T1 sequence (Q8TDV5 whole entry)
The experiment can be described thus: Agonist activity at human GPR119 transfected in HEK293 cells assessed as cAMP stimulation relative to maximal effect of oleylethanolamine. The format is functional, cell-based. Summed up:
as §1

In the case of `CC(C)(C)OC(=O)N1[C@@H]2CC[C@H]1C[C@@H](Oc1ncnc(Nc3ccc(S(C)(=O)=O)cc3)c1[N+](=O)[O-])C2` (stereo in doubt; 11) [listing 1 of 2 here], the concentration giving a half-maximal response (EC50) in experiment [1] is 4.9 nM.
For the compound `CCCCCCCC/C=C\CCCCCCCC(=O)NCCO`, the Emax in experiment [2] was 100%.
Take `CC(C)(C)OC(=O)N1[C@@H]2CC[C@H]1C[C@@H](Oc1ncnc(Nc3ccc(S(C)(=O)=O)cc3)c1[N+](=O)[O-])C2` (stereo in doubt; 13) [listing 1 of 2 here]: the Emax in experiment [2] was determined as 69%.
The same measure, in the same setting: as for `CC(C)(C)OC(=O)N1[C@@H]2CC[C@H]1C[C@@H](Oc1ncnc(Nc3ccc(S(C)(=O)=O)cc3)c1[N+](=O)[O-])C2` (stereo in doubt; 11) [listing 2 of 2 here], the figure is 99%.
For `CC(C)(C)OC(=O)N1[C@@H]2CC[C@H]1C[C@@H](CNc1ncnc(Nc3ccc(S(C)(=O)=O)cc3)c1[N+](=O)[O-])C2`, the Emax in experiment [2] amounted to 41%. Besides, the EC50 in experiment [1] was over 10000 nM.
In the same order, the values of `CC(C)(C)OC(=O)N1[C@@H]2CC[C@H]1C[C@@H](CNc1ncnc(Nc3ccc(S(C)(=O)=O)cc3F)c1[N+](=O)[O-])C2` are 53% and 6.7 nM.
For `CC(C)(C)OC(=O)N1[C@@H]2CC[C@H]1C[C@@H](Oc1ncnc(Nc3ccc(S(C)(=O)=O)cc3F)c1[N+](=O)[O-])C2` (stereo in doubt; 14) [listing 1 of 2 here], in experiment [1], the EC50 was 1.4 nM.
As to `CC(C)(C)OC(=O)N1[C@@H]2CC[C@H]1C[C@H](Nc1ncnc(Nc3ccc(S(C)(=O)=O)cc3)c1[N+](=O)[O-])C2`, the Emax in experiment [2] came to 139%. In addition, the concentration for a half-maximal effect (EC50) in experiment [1] came to 11.5 nM.
The matching figures for `CC(C)(C)OC(=O)N1[C@@H]2CC[C@H]1C[C@H](Nc1ncnc(Nc3ccc(S(C)(=O)=O)cc3F)c1[N+](=O)[O-])C2`: 99% and 1.5 nM.
Take `CC(C)(C)OC(=O)N1[C@@H]2CC[C@H]1C[C@@H](Oc1ncnc(Nc3ccc(S(C)(=O)=O)cc3)c1[N+](=O)[O-])C2` (stereo in doubt; 13) [listing 2 of 2 here]: the EC50 in experiment [1] was found to be 14.5 nM.
On the same count and under the same terms, the result for `CC(C)(C)OC(=O)N1[C@@H]2CC[C@H]1C[C@@H](Oc1ncnc(Nc3ccc(S(C)(=O)=O)cc3F)c1[N+](=O)[O-])C2` (stereo in doubt; 12) [listing 1 of 2 here] reads 1.5 nM.
As to `CC(C)(C)OC(=O)N1[C@@H]2CC[C@H]1C[C@@H](Oc1ncnc(Nc3ccc(S(C)(=O)=O)cc3F)c1[N+](=O)[O-])C2` (stereo in doubt; 14) [listing 2 of 2 here], in experiment [2], the Emax was determined as 65%.
As to `CC(C)(C)OC(=O)N1[C@@H]2CC[C@H]1C[C@@H](Oc1ncnc(Nc3ccc(S(C)(=O)=O)cc3F)c1[N+](=O)[O-])C2` (stereo in doubt; 12) [listing 2 of 2 here], in experiment [2], the Emax came to 116%.
